Results taken from article PMC4636733 (The Biochemical journal, 2012).

Columns and labels:
[1] = target: PbIMPDH-A (IMPDH-A from Penicillium brevicompactum) (Penicillium brevicompactum, UniProt A0A9W9QLZ9); experiment: IMPDH enzyme assay; assay type: biochemical
[2] = target: PbIMPDH-B (IMPDH-B from P. brevicompactum) (Penicillium brevicompactum, UniProt F1DBB2); experiment: biochemical
[3] = target: PbIMPDH-A Tyr411 substituted with Phe (Penicillium brevicompactum, UniProt A0A9W9QLZ9, Y425F); experiment: MPA inhibition of PbIMPDH-A variant 411*; assay type: biochemical; conditions: read-out: IC50, 411*, PbIMPDH-A Tyr411 to Phe
[4] = target: PbIMPDH-B Phe411 substituted with Tyr (Penicillium brevicompactum, UniProt F1DBB2, F415Y); experiment: MPA inhibition of PbIMPDH-B variant 411*; assay type: biochemical
Sequence of PbIMPDH-B Phe411 substituted with Tyr (F1DBB2 whole entry F415Y): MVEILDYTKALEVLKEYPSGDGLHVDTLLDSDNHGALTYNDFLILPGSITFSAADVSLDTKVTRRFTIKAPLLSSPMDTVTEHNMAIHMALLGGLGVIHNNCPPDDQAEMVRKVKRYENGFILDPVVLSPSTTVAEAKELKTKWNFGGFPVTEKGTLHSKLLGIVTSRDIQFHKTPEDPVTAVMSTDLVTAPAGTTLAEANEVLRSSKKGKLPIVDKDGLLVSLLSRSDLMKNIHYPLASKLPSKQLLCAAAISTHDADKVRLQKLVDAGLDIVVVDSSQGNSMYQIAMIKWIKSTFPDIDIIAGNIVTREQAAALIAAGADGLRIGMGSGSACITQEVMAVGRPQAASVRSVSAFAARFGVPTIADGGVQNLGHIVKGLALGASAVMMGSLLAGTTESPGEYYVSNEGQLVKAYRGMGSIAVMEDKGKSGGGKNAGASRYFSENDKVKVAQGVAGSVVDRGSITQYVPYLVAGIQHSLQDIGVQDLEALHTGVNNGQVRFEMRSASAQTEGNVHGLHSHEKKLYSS

[5] = target: AnImdA Tyr411 substituted with Phe (Aspergillus nidulans, UniProt C8V6R6, Y186F); experiment: MPA inhibition of AnImdA variant 411*; assay type: biochemical
[6] = test system: AnImdA, PcIMPDH-A and PcIMPDH-B; experiment: MPA inhibition of the MPA-sensitive fungal IMPDHs; assay type: biochemical; conditions: range over AnImdA
[7] = test system: P. chrysogenum; experiment: Spot assay to determine sensitivity towards MPA; assay type: cell-based, Penicillium chrysogenum; conditions: CYA plates with 200 μg/ml MPA (method) / 6.2 μM MPA (legend of Figure 2A), 25°C
Procedure, shortened: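 Strain IBT5857 spores harvested into sterile water. 10-fold serial dilutions spotted onto CYA with or without MPA, most concentrated spot ~10⁶ spores. MPA stock was 25 mg/ml in methanol, and every plate held 0.8% (v/v) methanol. Stock and plates were made just before spotting to avoid MPA degradation. Grown at 25°C; growth of dilution series scored.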

[8] = test system: E. coli ΔguaB expressing PbIMPDH-B; experiment: Bacterial complementation assay with MPA; assay type: cell-based; conditions: 100 μM MPA, no guanosine
Procedure, shortened: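 E. coli BL21(DE3) ΔguaB host (no endogenous IMPDH) carrying N-terminal His6-tagged fungal IMPDH on a pET28-derived vector. Overnight LB cultures with 25 μg/ml kanamycin; 1:20 serial dilutions spotted on M9 minimal medium with 0.5% casamino acids, 100 μg/ml L-tryptophan, 0.1% thiamin, kanamycin, 66 μM IPTG, ± 100 μM MPA; guanosine plates get 50 μg/ml. Incubated overnight at 37°C, then at room temperature; growth scored.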

[9] = test system: Imd2; conditions: Imd2 from Saccharomyces cerevisiae; cited from earlier work
[10] = test system: Imd3; conditions: Imd3 from Saccharomyces cerevisiae; cited from earlier work
[11] = cited from earlier work
[12] = target: AnImdA (IMPDH from Aspergillus nidulans) (Aspergillus nidulans, UniProt C8V6R6); experiment: biochemical
[13] = target: PcIMPDH-A (IMPDH-A from Penicillium chrysogenum) (Penicillium chrysogenum, UniProt B6HC24); experiment: biochemical
[14] = target: PcIMPDH-B (IMPDH-B from P. chrysogenum) (Penicillium chrysogenum, UniProt B6H451); experiment: biochemical
[15] = test system: NC(=O)c1ccc[n+]([C@@H]2O[C@H](COP(=O)([O-])OP(=O)(O)OC[C@H]3O[C@@H](n4cnc5c(N)ncnc54)[C@H](O)[C@@H]3O)[C@@H](O)[C@H]2O)c1; experiment: cells, lysate or membranes named; conditions: pH 8.0

Sequence of PbIMPDH-B (IMPDH-B from P. brevicompactum) (F1DBB2 whole entry): as the sequence (F1DBB2 whole entry F415Y) above, with Y415F counted along it

Compound: COc1c(C)c2c(c(O)c1C/C=C(\C)CCC(=O)O)C(=O)OC2 [MPA, mycophenolic acid]
- fold more resistant to MPA ([1]; PbIMPDH-A versus IMPDHs from the other filamentous fungi): 10 fold
- IC50 ([1]; read-out: IC50 (MPA), WT PbIMPDH-A, saturating IMP, half-saturating NAD^+, 25°C): 0.43 ± 0.03 µM
- IC50 [2]: 27 ± 9 µM
- IC50 [3]: 0.16 ± 0.02 µM
- IC50 [4]: 25 ± 2 µM
- IC50 [5]: 0.026 ± 0.002 µM
- IC50 [6]: 0.026 to 0.06 µM
- sensitivity towards MPA (growth of spore dilutions) [7]: more resistant to MPA than A. nidulans
- growth on minimal media with MPA [8]: resistant
- IC50 [9]: 70 µM
- IC50 [10]: 0.5 µM
- increase of IMP concentrations in the presence of MPA [11]: 10-35 fold
- IC50 [12]: 0.026 ± 0.002 µM
- IC50 [13]: 0.036 ± 0.004 µM
- IC50 [14]: 0.06 ± 0.01 µM

Compound: NC(=O)c1ccc[n+]([C@@H]2O[C@H](COP(=O)([O-])OP(=O)(O)OC[C@H]3O[C@@H](n4cnc5c(N)ncnc54)[C@H](O)[C@@H]3O)[C@@H](O)[C@H]2O)c1 [NAD^+, nicotinamide adenine dinucleotide]
- Km ([2]; read-out: KM (NAD^+), PbIMPDH-B): 790 ± 140 µM

Compound: AnImdA (IMPDH from Aspergillus nidulans) (Aspergillus nidulans FGSC A4)
- Km ([15]; other: AnImdA): 170 ± 70 µM
- kcat/Km ([15]; other: AnImdA): 4,400 ± 100 M^−1s^−1

Compound: PcIMPDH-A (IMPDH-A from Penicillium chrysogenum) (Penicillium rubens Wisconsin 54-1255)
- Km ([15]; other: PcIMPDH-A): 290 ± 60 µM
- kcat/Km ([15]; other: PcIMPDH-A): 2900 ± 300 M⁻¹ s⁻¹

Compound: PcIMPDH-B (IMPDH-B from P. chrysogenum) (Penicillium rubens Wisconsin 54-1255)
- Km ([15]; other: PcIMPDH-B): 640 ± 130 µM
- kcat/Km ([15]; other: PcIMPDH-B): 11 ± 6 M⁻¹ s⁻¹
